Data set [1] can be described thus: Drug excretion in rat urine at 50 mg/kg, po. The class given is ADME, organism-based. Also noted: dose 50 mg/kg, route oral. The settings on record: in vivo.
Data set [2] concerns Liver microsome. Nature of the data set: Drug metabolism in human liver microsomes assessed as oxidative metabolism at 10 uM in presence of 0.1 uM alpha-naphthoflavone CYP1A2 inhibitor. Format: ADME. An outline of the steps: (§1)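 Pooled human liver microsomes (1 mg/ml, mixed-gender, 50 donors), 10 µM Rh2, 2 mM NADPH and selective inhibitor in 100 mM potassium phosphate pH 7.4; 37°C, 60 min; ice-cold acetonitrile stop; uninhibited controls; duplicates; formation of M1-2, M1-3 and M1-4+M1-5 quantified by LC/ion-trap MSn.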

Data set [3] deals with Liver microsome. Briefly: Drug metabolism in human liver microsomes assessed as oxidative metabolism at 10 uM in presence of 2 uM quinidine CYP2D6 inhibitor. The class given is ADME. An outline of the steps: as §1
Data set [4] has as its system Liver microsome. Briefly: Drug metabolism in human liver microsomes assessed as oxidative metabolism at 10 uM in presence of 60 uM chlormethiazole CYP2E1 inhibitor. Format: ADME. In short, it runs like this:
as §1

Data set [5] has as its target T1, Cytochrome P450 1B1 (Homo sapiens, UniProt Q16678).
T1 sequence (Q16678 whole entry): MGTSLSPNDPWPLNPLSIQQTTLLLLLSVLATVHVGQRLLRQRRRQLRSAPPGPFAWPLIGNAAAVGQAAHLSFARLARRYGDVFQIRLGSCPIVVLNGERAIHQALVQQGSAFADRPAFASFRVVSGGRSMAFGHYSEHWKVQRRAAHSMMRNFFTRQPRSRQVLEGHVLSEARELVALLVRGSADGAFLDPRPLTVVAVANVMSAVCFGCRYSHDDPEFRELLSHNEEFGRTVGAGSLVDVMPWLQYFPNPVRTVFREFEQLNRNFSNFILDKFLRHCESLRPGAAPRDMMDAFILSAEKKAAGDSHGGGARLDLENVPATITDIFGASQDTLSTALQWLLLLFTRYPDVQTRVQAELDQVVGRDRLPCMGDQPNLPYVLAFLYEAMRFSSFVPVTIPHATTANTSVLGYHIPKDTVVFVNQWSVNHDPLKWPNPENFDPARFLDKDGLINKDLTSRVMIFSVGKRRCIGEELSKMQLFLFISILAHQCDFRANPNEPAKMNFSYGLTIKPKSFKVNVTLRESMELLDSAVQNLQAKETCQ
Nature of the data set: Drug metabolism in human recombinant CYP1B1 mediated oxidative metabolism at 10 uM. The class given is ADME. As to conditions: recombinant enzyme. An outline of the steps:
(§2)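 Recombinant human P450 at 50 nM incubated with 10 µM Rh2 and 2 mM NADPH in 100 mM potassium phosphate pH 7.4, 37°C, 60 min; ice-cold acetonitrile stop; duplicates; metabolites detected by LC/ion-trap MSn.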

Data set [6] deals with T2, Cytochrome P450 2A6 (Homo sapiens, UniProt P11509).
T2 sequence (P11509 whole entry): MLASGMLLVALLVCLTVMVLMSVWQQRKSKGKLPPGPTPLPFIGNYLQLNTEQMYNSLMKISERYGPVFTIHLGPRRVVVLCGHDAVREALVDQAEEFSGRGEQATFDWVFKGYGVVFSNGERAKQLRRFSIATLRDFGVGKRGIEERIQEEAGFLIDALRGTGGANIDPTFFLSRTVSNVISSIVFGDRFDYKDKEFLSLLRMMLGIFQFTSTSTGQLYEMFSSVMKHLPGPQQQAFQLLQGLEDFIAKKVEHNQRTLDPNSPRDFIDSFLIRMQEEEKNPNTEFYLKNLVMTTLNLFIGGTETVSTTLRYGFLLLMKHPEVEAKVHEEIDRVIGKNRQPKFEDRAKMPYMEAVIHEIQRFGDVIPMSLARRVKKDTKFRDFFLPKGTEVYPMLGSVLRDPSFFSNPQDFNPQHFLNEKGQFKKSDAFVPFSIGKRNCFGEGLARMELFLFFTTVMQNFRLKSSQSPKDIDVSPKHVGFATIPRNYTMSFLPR
Briefly: Drug metabolism in human recombinant CYP2A6 mediated oxidative metabolism at 10 uM. The class given is ADME. The settings on record: recombinant enzyme. In short, it runs like this: as §2

The target of data set [7] is Cytochrome P450 2E1 (Homo sapiens, UniProt P05181). Briefly: Drug metabolism in human recombinant CYP2E1 mediated oxidative metabolism at 10 uM. Format: ADME. As to conditions: recombinant enzyme. An outline of the steps: as §2
A short description of data set [8]: Drug metabolism in cynomolgus monkey liver microsomes assessed as (2S)-2-amino-5-((2R)-1-(carboxymethylamino)-3-((6S)-2,6-dihydroxy-6-((3S,5R,8R,9R,10R,12R,13R,14R,17S)-12-hydroxy-4,4,8,10,14-pentamethyl-3-((2R,3R,4S,5S,6R)-3,4,5-trihydroxy-6-(hydroxymethyl)tetrahydro-2H-pyran-2-yloxy)hexadecahydro-1H-cyclopenta[a]phenanthren-17-yl)-2-methylheptan-3-ylthio)-1-oxopropan-2-ylamino)-5-oxopentanoic acid formation at 10 uM by LC/MS analysis in presence of 1 uM ketoconazole. Format: ADME, Macaca fascicularis. An outline of the steps: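 Cynomolgus monkey liver microsomes (1 mg/ml) with 2 mM GSH, 10 µM Rh2 and 1.0 µM ketoconazole preincubated 10 min before adding 2 mM NADPH; GSH conjugate measured by LC/ion-trap MSn peak area; duplicates.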

Data set [9] can be described thus: Drug metabolism in cynomolgus monkey liver microsomes assessed as (24S,25)-epoxydamma-rane-12,20-diol-3-beta-D-glucopyranoside formation at 10 uM after 1 hr by LC/MS analysis in presence of GSH. The class given is ADME, Macaca fascicularis. In short, it runs like this:
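Male cynomolgus monkey liver microsomes (1 mg/ml) with 10 µM Rh2, 2 mM GSH and 2 mM NADPH in 100 mM potassium phosphate pH 7.4, 37°C, 60 min after 3 min preincubation; microsomes start reaction; ice-cold acetonitrile stop; no-NADPH controls; duplicates; LC/ion-trap MSn detection.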

Cytochrome P450 2E1, sequence (P05181 whole entry): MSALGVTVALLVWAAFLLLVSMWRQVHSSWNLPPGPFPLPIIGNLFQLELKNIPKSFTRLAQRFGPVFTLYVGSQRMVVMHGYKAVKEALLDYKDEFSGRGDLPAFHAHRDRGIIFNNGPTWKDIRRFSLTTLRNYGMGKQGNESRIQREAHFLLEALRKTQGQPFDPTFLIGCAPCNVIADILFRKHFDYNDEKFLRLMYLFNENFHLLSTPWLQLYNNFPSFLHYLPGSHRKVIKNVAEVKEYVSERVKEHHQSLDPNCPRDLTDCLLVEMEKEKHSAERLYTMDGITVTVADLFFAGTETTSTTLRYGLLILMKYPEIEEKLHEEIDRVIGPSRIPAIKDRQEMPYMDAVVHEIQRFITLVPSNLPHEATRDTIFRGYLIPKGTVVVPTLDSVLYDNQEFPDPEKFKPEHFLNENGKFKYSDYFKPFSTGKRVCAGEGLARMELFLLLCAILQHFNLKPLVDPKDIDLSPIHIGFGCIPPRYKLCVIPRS

On to `CC(C)=CCC[C@](C)(O)[C@H]1CC[C@]2(C)[C@@H]1[C@H](O)C[C@@H]1[C@@]3(C)CC[C@H](O[C@@H]4O[C@H](CO)[C@@H](O)[C@H](O)[C@H]4O)C(C)(C)[C@@H]3CC[C@]12C` [GINSENOSIDE RH2], for which the Drug excretion result in data set [1] is “metabolite_not_detected”. Also, the Drug metabolism entry in [2] is “metabolite_detected”; in [3] it was “metabolite_detected”; in data set [4] it was “metabolite_detected”; in data set [5], “metabolite_not_detected”; in data set [6] it was “metabolite_not_detected”; in data set [7], “metabolite_not_detected”. Further, the Drug metabolism entry in data set [8] is on record as “metabolite_not_detected”; in data set [9], “metabolite_detected”.

Source of the values: ChEMBL document CHEMBL3525925, “In vitro studies on the oxidative metabolism of 20(s)-ginsenoside Rh2 in human, monkey, dog, rat, and mouse liver microsomes, and human liver s9” (Drug Metab Dispos, 2012).
